Type in all cases: functional
Assay [1] deals with Rattus norvegicus. As to the kind of experiment: Acetylcholine release data in […] rats when compound was administered subcutaneously at dose of 40 mg/kg. Particulars: route subcutaneous. In outline: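 In vivo acetylcholine release from hippocampus of freely moving Sprague–Dawley rats after subcutaneous dosing. […] Mean ± SEM of 2–6 independent experiments, compared against saline control by two-way repeated measures ANOVA with Student–Newman–Keuls post-hoc test.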

For assay [2], the species on record is Rattus norvegicus. As to the kind of experiment: In vitro efficacy to stimulate [3H]NE in rat hippocampus. In outline: (§1)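 Release of [3H]DA (striatum) or [3H]NE (hippocampus, prefrontal cortex) from rat brain slice preparations stimulated by test compound at 300 μM. […] Mean ± SD of 3–6 experiments.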
The species entered for assay [3] is Rattus norvegicus. The experiment in a line: In vitro efficacy to stimulate [3H]NE in rat prefrontal cortex membrane slice. In outline:
as §1

Assay [4] is filed under the species Rattus norvegicus. The experiment in a line: In vitro efficacy to stimulate the release of [3H]dopamine from rat striatal slices. The method, boiled down: as §1
The test system of assay [5] is Rattus norvegicus. The experiment in a line: Acetylcholine release data in […] rats when compound was administered subcutaneously at dose of 40(mg/Kg).
The species entered for assay [6] is Rattus norvegicus. As to the kind of experiment: In vitro efficacy to stimulate [3H]-dopamine from brain slice preparations. The method, boiled down: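 Striatal brain slices stimulated with test compound at 300 μM; [3H]dopamine release measured. […] Mean ± SD of 3–6 experiments.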

Molecules are shown by their SMILES.

With `CN1CCCC1CCSc1ccc(O)cc1` (configuration not stated), the Activity in assay [1] is reported as 12. The Efficacy is 0.2 in assay [2], 0.6 in assay [3] and 6.5 in assay [4].

`CN1CCCC1CCSc1ccccc1` (configuration not stated) came in with an Activity in assay [5] of 0.6. In addition, the Efficacy in assay [6] is listed as 1.5.

The compound `CN1CCC[C@@H]1CCSc1ccc(O)cc1` had an Activity in assay [1] of 10. Further, the Efficacy is 0.2 in assay [2], 0.3 in assay [3] and 4.1 in assay [4].

In assay [1], `CN1CCC[C@H]1CCSc1ccc(O)cc1` had an Activity of 13. Further, the figures for the Efficacy in assay [2], in assay [3] and in assay [4] were 0.3, 0.35 and 4.3, respectively.

Take `CN1CCC[C@H]1c1cccnc1` [NICOTINE]: the Efficacy in assay [2], in assay [3] and in assay [4] was 1 in each case.

(Values after ChEMBL document CHEMBL1132158, “4-[[2-(1-Methyl-2-pyrrolidinyl)ethyl]thio]phenol hydrochloride (SIB-1553A): a novel cognitive enhancer with selectivity for neuronal nicotinic acetylcholine receptors” (J Med Chem, 1999).)
